Test results reported in the EternaBench riboswitch data.

System: MS2 coat protein
Assay: apparent Kd, MS2 coat protein; higher = weaker binding; RNA-MaP array; FMN 200 µM where present
Procedure, shortened: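 The titrant was SNAP-549-labelled MS2 coat protein, run from 0.7 or 1.5 nM in doubling steps to 3 µM. It was applied to designs transcribed by stalled E. coli RNA polymerase on Illumina sequencing-chip clusters, without ligand first and then with constant ligand, in 100 mM Tris-HCl pH 7.5, 80 mM KCl, 4 mM MgCl2, BSA, DTT, yeast tRNA and Tween-20. The apparent Kd is the median of filtered per-cluster binding-curve fits, with green signal normalised to red-channel RNA signal and control-cluster median Fmax.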

[1] = designed as: OFF switch for flavin mononucleotide, no ligand
[2] = ligand present: flavin mononucleotide, designed as: OFF switch for flavin mononucleotide
[3] = designed as: ON switch for flavin mononucleotide, no ligand
[4] = ligand present: flavin mononucleotide, designed as: ON switch for flavin mononucleotide

Sequence	apparent Kd [1] [nM]	apparent Kd [2] [nM]	apparent Kd [3] [nM]	apparent Kd [4] [nM]
CCCUCGUAGUAGAAGGGCGGCCGAAAUCUGCACGCAGGAUAUACAUGAGGAUCACCCAUGUACUGAGCUGAAGAGCACUUGGAA	15.1	14.5		
CCGAAACCUCAGAAGGACCACAUGAGGAUCACCCAUGUCAAGCAAAACGGUAGGAUAUGAGGGAAAUGUCGAUAUACCCGACAG			7.9	4.72
CCGAAUGUCACAGGAUAUGGUCCGGGCACGCGACCAGAAGGGUGAUCUCACAUGAGGAUCACCCAUGUGCAGUUGUUAAGCUGC			23.8	106
CCGAUAAGGAGAGGAUAUGGACAUGAGGAUCACCCAUGUACAUGGGAAUAUAUACUGAAUUUUUACUAGAAGGCUUACAUAAAU	15.6	12.6		
CCGAUUAGCACAGGAUAUGGGAAUUCGUAGUUUCCAGAAGGGUGAGCCAAUACAUGAGGAUCACCCAUGUGCGGUAGGUCGAGA			51.1	60.7
CCGCGACACGAAGGAUAUGUGGGUGGUAGUCUGUGCUCCGCCUACAUGAGGAUCACCCAUGUAUCACAGAAGGUCGGACGUCGA			26.7	125
CCGGAAACGGGUAGCCUGACAUGAGGAUCACCCAUGUGAACCAAGGAUAUGGAUCCUAAUUGGAUCCAGAAGGUGGAAGGCUAC			243	45.3
CCGGAAACGGGUAGCUGACAUGAGGAUCACCCAUGUGUUACACAGGAUAUGGAUCCUAAUUGGAUCCAGAAGGGUGUCAGCUAC			220	36.5
CCGGAAAGGAAGGAUAUGCUAGACGAUAGUCUAGCAGAAGGUCCUACAUGAGGAUCACCCAUGUGUCCUACCGG	45.2	54.4		
CCGGAAAUGCAGGAUAUCGUAUCGGAUACGAUACGAGAAGGGUAUACAUGAGGAUCACCCAUGUGUCCUGCCGG	42.5	40.6		
CCGGAGACGGGUAGCCUGACAUGAGGAUCACCCAUGUGAUCCAAGGAUAUGGAUCCUAAUUGGAUCCAGAAGGUGGUUGGCUAC			376	371
CCGGGACAUGAGGAUCACCCAUGUUUCGUUUAUAGUAAAGCACAGGAUAUGAUGAAACAGGUUUCUCAGAAGGGUGUUCCGAAA			63.2	67.8
CCGGGUCGGGAGGAUAUUCGGGCCCAAGGGCUUGGAGAAGGCUCGACAUGAGGAUCACCCAUGUAAGUGUAAGG	345	698		
CCGGUAUAGGAGGAUAUAGGAGUCGAUAGACACCUAGAAGGCCUGACAUGAGGAUCACCCAUGUGUCCUUCCGG	19.6	55.8		
CCGUCAAUCGAGAAGGGCCUAUGUGCUACACCGGCAGGAUAUCGACAUGAGGAUCACCCAUGUUGGCGAUCCUUUUUGGCGGAC	135	36.5		
CCGUCACAUGAGGAUCACCCAUGUCAGGAUAUCUAUCAUAGCAUCGAAAGAUGCGGGUAGAGAAGGGACUAUCC		22.6		
CCGUGACAUGAGGAUCACCCAUGUACUCGAGAAAUCGAGUGUAGAAGGGUGACCGGUCGUUUGGCACAGGAUAUACACGGUGUG			16.6	8.92
CCGUUACAUGAGGAUCACCCAUGUGAGGAUAUCGAUGUAACUAGCAGCGUGCGGGACUCGAGAAGGCACUUGGC	104	75.2		
CCGUUACAUGAGGAUCACCCAUGUGAGGAUAUCGGUGUGACUGGCAGCGUGCGGGACUCGAGAAGGCACUGGGC	71.2	87.9		
CCUAAGAAAGGAUAUACACCGGUGGGCCGCUGAAUUCAGCAACAUGAGGAUCACCCAUGUAGAAGGUUUAUGGG	75.2	270		
CCUAAGGACACAGGAUAUAGCGUCGUGGCUGGGCUCCAACGGCGAGCGGCGCUAGAAGGGUGACCACAUGAGGAUCACCCAUGU			522	150
CCUAAGGAGACAGGAUAUAGCGUGGUGGCCGGGCUCCCACGGCGAGCGGCGCUAGAAGGGUCACUACAUGAGGAUCACCCAUGU			11.2	11.6
CCUAGAGAAGGAUAUACAUGAGGAUCACCCAUGUUCCGGCGCACAAUUAUGCGCCAAUGUAGAAGGUCUGGGCA	23.6	26.6		
